Experimental data: ChEMBL document CHEMBL2146464, “Structure-activity relationship study of nitrosopyrimidines acting as antifungal agents” (Bioorg Med Chem, 2012)
≈ marks a conversion by molar mass, not a printed value. Calls of active or inactive are those of the source. The calls are words filed in the database; no cut-off is given here.

Key:
[1] = system: Candida tropicalis; assay: Antifungal activity against Candida tropicalis assessed as growth inhibition at 250 ug/mL by microplate reader analysis; assay type: functional; details: read-out: GI
[2] = system: Cryptococcus neoformans; assay: Antifungal activity against Cryptococcus neoformans ATCC 32264 assessed as growth inhibition at 250 ug/mL after 48 hrs by microplate reader analysis; assay type: functional; details: ATCC 32264, 48 h, read-out: GI
Summary of the method: (§1)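 Microplate growth-inhibition assay in RPMI-1640, compound at final 250–0.98 µg/mL (DMSO ≤1%). Inoculum 1–5 × 10³ CFU/mL. Sterility and DMSO growth controls included. Percent inhibition is computed from blank-corrected OD relative to the growth control, tested in duplicate.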

[3] = system: Aspergillus niger; assay: Antifungal activity against Aspergillus niger ATCC 9029 at 0.98 to 250 ug/mL by NCCLS broth microdilution method; assay type: functional, organism-based
Summary of the method: (§2)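 MIC by broth microdilution per NCCLS M27-A3/M38-A2 in RPMI-1640 buffered to pH 7.0 with MOPS. Twofold dilutions from 250–0.98 µg/mL, final DMSO ≤1%. Inoculum 1–5 × 10³ CFU/mL. Incubated in a moist dark chamber, 30 °C for Aspergillus and 28–30 °C for dermatophytes. Read visually when control growth allowed. Endpoint is the lowest concentration giving total inhibition of visible growth (MIC100).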

[4] = system: Candida albicans; assay: Antifungal activity against Candida albicans ATCC 10231 assessed as growth inhibition at 7.8 ug/mL after 24 hrs by microplate reader analysis; assay type: functional; details: ATCC 10231, 24 h, read-out: GI
Summary of the method: (§3)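 96-well RPMI-1640 wells with compound at final 250–0.98 µg/mL (DMSO ≤1%). Inoculum 100 µL, 1–5 × 10³ CFU/mL, 200 µL final. Each well includes growth (DMSO, no compound) and sterility controls. % inhibition = 100 − (CTW−SCW)/(GCW−SCW) × 100, run in duplicate.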

[5] = system: Candida tropicalis; assay: Antifungal activity against Candida tropicalis assessed as growth inhibition at 125 ug/mL by microplate reader analysis; assay type: functional; details: read-out: GI
[6] = system: Candida albicans; assay: Antifungal activity against Candida albicans ATCC 10231 assessed as growth inhibition at 15.6 ug/mL after 24 hrs by microplate reader analysis; assay type: functional; details: ATCC 10231, 24 h, read-out: GI; summary of the method: as §3
[7] = system: Trichophyton mentagrophytes; assay: Antifungal activity against Trichophyton mentagrophytes ATCC 9972 at 0.98 to 250 ug/mL by NCCLS broth microdilution method; assay type: functional, organism-based; summary of the method: as §2
[8] = system: Cryptococcus neoformans; assay: Antifungal activity against Cryptococcus neoformans ATCC 32264 assessed as growth inhibition at 125 ug/mL after 48 hrs by microplate reader analysis; assay type: functional; details: ATCC 32264, 48 h, read-out: GI; summary of the method: as §1
[9] = system: Candida tropicalis; assay: Antifungal activity against Candida tropicalis by microplate reader analysis; assay type: functional
[10] = system: Candida albicans; assay: Antifungal activity against Candida albicans ATCC 10231 after 48 hrs by NCCLS broth microdilution method; assay type: functional; details: ATCC 10231, 48 h, read-out: MIC100
Summary of the method: (§4)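 Yeast MIC by NCCLS M27-A3 broth microdilution in RPMI-1640 buffered to pH 7.0 with MOPS. Twofold dilutions of 250–0.98 µg/mL, final DMSO ≤1%. Inoculum 1–5 × 10³ CFU/mL. Incubated at 30 °C in a moist dark chamber. Read visually at 48 h. MIC100 is the lowest concentration with no visible growth versus drug-free control.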

[11] = system: Nannizzia gypsea; assay: Antifungal activity against Microsporum gypseum CCC 115 at 0.98 to 250 ug/mL by NCCLS broth microdilution method; assay type: functional, organism-based; summary of the method: as §2
[12] = system: Candida albicans; assay: Antifungal activity against Candida albicans ATCC 10231 assessed as growth inhibition at 125 ug/mL after 24 hrs by microplate reader analysis; assay type: functional; details: ATCC 10231, 24 h, read-out: GI; summary of the method: as §3
[13] = system: Cryptococcus neoformans; assay: Antifungal activity against Cryptococcus neoformans ATCC 32264 assessed as growth inhibition at 62.5 ug/mL after 48 hrs by microplate reader analysis; assay type: functional; details: ATCC 32264, 48 h, read-out: GI; summary of the method: as §1
[14] = system: Aspergillus fumigatus; assay: Antifungal activity against Aspergillus fumigatus ATCC 26934 at 0.98 to 250 ug/mL by NCCLS broth microdilution method; assay type: functional, organism-based; summary of the method: as §2
[15] = system: Candida tropicalis; assay: Antifungal activity against Candida tropicalis assessed as growth inhibition at 31.25 ug/mL by microplate reader analysis; assay type: functional; details: read-out: GI
[16] = system: Aspergillus flavus; assay: Antifungal activity against Aspergillus flavus ATCC 9170 at 0.98 to 250 ug/mL by NCCLS broth microdilution method; assay type: functional, organism-based; summary of the method: as §2
[17] = system: Cryptococcus neoformans; assay: Fungicidal activity against Cryptococcus neoformans ATCC 32264 at 0.98 to 250 ug/mL after 48 hrs by agar plate dilution method; assay type: functional, organism-based
Summary of the method: (§5)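 MFC: after the microdilution MIC, material from each clear well was plated onto RPMI-1640 agar buffered with MOPS. Plates incubated at 30 °C and read after 48 h. MFC is the lowest concentration giving total inhibition of visible growth.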

[18] = system: Trichophyton rubrum; assay: Antifungal activity against Trichophyton rubrum CCC 110 at 0.98 to 250 ug/mL by NCCLS broth microdilution method; assay type: functional, organism-based; summary of the method: as §2
[19] = system: Candida albicans; assay: Antifungal activity against Candida albicans ATCC 10231 after 24 hrs by microplate reader analysis; assay type: functional; details: ATCC 10231, 24 h; summary of the method: as §3
[20] = system: Candida albicans; assay: Antifungal activity against Candida albicans ATCC 10231 assessed as growth inhibition at 3.9 ug/mL after 24 hrs by microplate reader analysis; assay type: functional; details: ATCC 10231, 24 h, read-out: GI; summary of the method: as §3
[21] = system: Candida tropicalis; assay: Antifungal activity against Candida tropicalis assessed as growth inhibition at 3.9 ug/mL by microplate reader analysis; assay type: functional; details: read-out: GI
[22] = system: Candida tropicalis; assay: Antifungal activity against Candida tropicalis assessed as growth inhibition at 15.6 ug/mL by microplate reader analysis; assay type: functional; details: read-out: GI
[23] = system: Cryptococcus neoformans; assay: Antifungal activity against Cryptococcus neoformans ATCC 32264 assessed as growth inhibition at 15.6 ug/mL after 48 hrs by microplate reader analysis; assay type: functional; details: ATCC 32264, 48 h, read-out: GI; summary of the method: as §1
[24] = system: Candida tropicalis; assay: Fungicidal activity against Candida tropicalis at 0.98 to 250 ug/mL after 48 hrs by agar plate dilution method; assay type: functional, organism-based; summary of the method: as §5
[25] = system: Candida albicans; assay: Antifungal activity against Candida albicans ATCC 10231 assessed as growth inhibition at 31.25 ug/mL after 24 hrs by microplate reader analysis; assay type: functional; details: ATCC 10231, 24 h, read-out: GI; summary of the method: as §3
[26] = system: Cryptococcus neoformans; assay: Antifungal activity against Cryptococcus neoformans ATCC 32264 assessed as growth inhibition at 3.9 ug/mL after 48 hrs by microplate reader analysis; assay type: functional; details: ATCC 32264, 48 h, read-out: GI; summary of the method: as §1
[27] = system: Cryptococcus neoformans; assay: Antifungal activity against Cryptococcus neoformans ATCC 32264 after 48 hrs by microplate reader analysis; assay type: functional; details: ATCC 32264, 48 h; summary of the method: as §1
[28] = system: Cryptococcus neoformans; assay: Antifungal activity against Cryptococcus neoformans ATCC 32264 assessed as growth inhibition at 31.25 ug/mL after 48 hrs by microplate reader analysis; assay type: functional; details: ATCC 32264, 48 h, read-out: GI; summary of the method: as §1
[29] = system: Candida albicans; assay: Antifungal activity against Candida albicans ATCC 10231 assessed as growth inhibition at 62.5 ug/mL after 24 hrs by microplate reader analysis; assay type: functional; details: ATCC 10231, 24 h, read-out: GI; summary of the method: as §3
[30] = system: Cryptococcus neoformans; assay: Antifungal activity against Cryptococcus neoformans ATCC 32264 assessed as growth inhibition at 7.8 ug/mL after 48 hrs by microplate reader analysis; assay type: functional; details: ATCC 32264, 48 h, read-out: GI; summary of the method: as §1
[31] = system: Cryptococcus neoformans; assay: Antifungal activity against Cryptococcus neoformans ATCC 32264 after 48 hrs by NCCLS broth microdilution method; assay type: functional; details: ATCC 32264, 48 h, read-out: MIC100; summary of the method: as §4
[32] = system: Candida tropicalis; assay: Antifungal activity against Candida tropicalis assessed as growth inhibition at 7.8 ug/mL by microplate reader analysis; assay type: functional; details: read-out: GI
[33] = system: Candida albicans; assay: Fungicidal activity against Candida albicans ATCC 10231 at 0.98 to 250 ug/mL after 48 hrs by agar plate dilution method; assay type: functional, organism-based; summary of the method: as §5
[34] = system: Candida tropicalis; assay: Antifungal activity against Candida tropicalis assessed as growth inhibition at 62.5 ug/mL by microplate reader analysis; assay type: functional; details: read-out: GI
[35] = system: Candida tropicalis; assay: Antifungal activity against Candida tropicalis after 48 hrs by NCCLS broth microdilution method; assay type: functional; details: read-out: MIC100; summary of the method: as §4
[36] = system: Candida albicans; assay: Antifungal activity against Candida albicans ATCC 10231 assessed as growth inhibition at 250 ug/mL after 24 hrs by microplate reader analysis; assay type: functional; details: ATCC 10231, 24 h, read-out: GI; summary of the method: as §3
[37] = Acute toxicity in bony fish assessed as mortality at 3 ug/mL after 96 hrs; details: actinopterygii; read-out: Activity
Summary of the method: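 Guppy (Poecilia reticulata) acute static exposure: 10 fish per concentration in 2 L wide-mouthed jars holding the test solution. Compounds were added from […] to give the final concentrations. Dead fish were counted and removed every 24 h, with general condition noted; percentage mortality was scored at 96 h. Two experiments, each in triplicate.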

Question: Which results are given for COc1nc(N)nc2c1ncn2C12CC3CC(CC(C3)C1)C2?
Answer: inhibition of growth at 250 µg/mL [1]: 100%; inhibition of growth at 250 µg/mL [2]: 100%; Activity [3]: inactive; inhibition of growth at 7.8 µg/mL [4]: 23.2%; inhibition of growth at 125 µg/mL [5]: 81.2%; inhibition of growth at 15.6 µg/mL [6]: 34.3%; Activity [7]: inactive; inhibition of growth at 125 µg/mL [8]: 88%; MIC50 [9]: 62.5 µg/mL (≈ 209 µM); MIC [10]: 250 µg/mL (≈ 835 µM); Activity [11]: inactive; inhibition of growth at 125 µg/mL [12]: 86.8%; inhibition of growth at 62.5 µg/mL [13]: 51.1%; Activity [14]: inactive; inhibition of growth at 31.25 µg/mL [15]: 47.3%; Activity [16]: inactive; Activity [17]: inactive; Activity [18]: inactive; MIC50 [19]: 62.5 µg/mL (≈ 209 µM); inhibition of growth at 3.9 µg/mL [20]: 29.3%; inhibition of growth at 3.9 µg/mL [21]: 36.4%; inhibition of growth at 15.6 µg/mL [22]: 41.5%; inhibition of growth at 15.6 µg/mL [23]: 39.2%; Activity [24]: inactive; inhibition of growth at 31.25 µg/mL [25]: 38.9%; inhibition of growth at 3.9 µg/mL [26]: 0%; MIC50 [27]: 31.2 µg/mL (≈ 104 µM); inhibition of growth at 31.25 µg/mL [28]: 56.9%; inhibition of growth at 62.5 µg/mL [29]: 43.4%; inhibition of growth at 7.8 µg/mL [30]: 9.5%; MIC [31]: 250 µg/mL (≈ 835 µM); inhibition of growth at 7.8 µg/mL [32]: 34.5%; Activity [33]: inactive; inhibition of growth at 62.5 µg/mL [34]: 53.3%; MIC [35]: 250 µg/mL (≈ 835 µM); inhibition of growth at 250 µg/mL [36]: 100%; mortality at 96 h, 3 ug/mL [37]: 0%
